# Data published in ChEMBL document CHEMBL1949585, “Design, synthesis and evaluation of telomerase inhibitory, hTERT repressing, and anti-proliferation activities of symmetrical 1,8-disubstituted amidoanthraquinones” (Eur J Med Chem, 2012).
# Tests used:
# [1] = Cytotoxicity against human H1299 cells assessed as cell growth at 1 uM after 48 hrs by MTT assay; format: functional; conditions: NCI-H1299, 48 h, read-out: Activity
# Method in brief: (§1)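 H1299 non-small lung cancer cells were grown in RPMI 1640 with 10% FBS and penicillin/streptomycin at 37 °C in 5% CO2. About 2×10³ cells were seeded per well and held 24 h, then washed with PBS and given fresh medium. Compound, freshly dissolved in DMSO and diluted in complete medium, was added for 48 h. MTT was read at 550 nm after SDS/DMF lysis at 37 °C for 16 h. Values are from three experiments, untreated = 100%, ±SD.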
# [2] = Cytotoxicity against human H1299 cells assessed as cell growth at 10 uM after 48 hrs by MTT assay; format: functional; conditions: NCI-H1299, 48 h, read-out: Activity; method in brief: as §1
# CCRF-CEM = assay: Cytotoxicity against human CCRF-CEM cells assessed as cell growth at 10 uM relative to control; format: functional; conditions: read-out: Activity
# Method in brief: (§2)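 Single-concentration screen in the NCI 60 human tumour cell line panel covering nine cancer types. Values are the mean growth percentage of compound-treated cells, with untreated control cells set as 100%.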
# HL-60(TB) = assay: Cytotoxicity against human HL-60(TB) cells assessed as cell growth at 10 uM relative to control; format: functional; conditions: read-out: Activity
# Method in brief: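 Tested in the NCI 60 human tumour cell line panel, covering nine cancer cell types, at a single concentration. The value is the mean growth percentage of treated cells, with untreated control cells taken as 100%.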
# MOLT-4 = assay: Cytotoxicity against human MOLT4 cells assessed as cell growth at 10 uM relative to control; format: functional; conditions: read-out: Activity; method in brief: as §2
# RPMI-8226 = assay: Cytotoxicity against human RPMI8226 cells assessed as cell growth at 10 uM relative to control; format: functional; conditions: read-out: Activity; method in brief: as §2
# A549 = assay: Cytotoxicity against human A549 cells assessed as cell growth at 10 uM relative to control; format: functional; conditions: read-out: Activity; method in brief: as §2
# EKVX = assay: Cytotoxicity against human EKVX cells assessed as cell growth at 10 uM relative to control; format: functional; conditions: read-out: Activity; method in brief: as §2
# HOP-62 = assay: Cytotoxicity against human HOP62 cells assessed as cell growth at 10 uM relative to control; format: functional; conditions: read-out: Activity; method in brief: as §2
# HOP-92 = assay: Cytotoxicity against human HOP92 cells assessed as cell growth at 10 uM relative to control; format: functional; conditions: read-out: Activity; method in brief: as §2
# NCI-H226 = assay: Cytotoxicity against human NCI-H226 cells assessed as cell growth at 10 uM relative to control; format: functional; conditions: read-out: Activity; method in brief: as §2
# NCI-H23 = assay: Cytotoxicity against human NCI-H23 cells assessed as cell growth at 10 uM relative to control; format: functional; conditions: read-out: Activity; method in brief: as §2
# NCI-H322M = assay: Cytotoxicity against human NCI-H322M cells assessed as cell growth at 10 uM relative to control; format: functional; conditions: read-out: Activity; method in brief: as §2
# NCI-H522 = assay: Cytotoxicity against human NCI-H522 cells assessed as cell growth at 10 uM relative to control; format: functional; conditions: read-out: Activity; method in brief: as §2
# COLO 205 = assay: Cytotoxicity against human COLO205 cells assessed as cell growth at 10 uM relative to control; format: functional; conditions: read-out: Activity; method in brief: as §2
# HCC 2998 = assay: Cytotoxicity against human HCC2998 cells assessed as cell growth at 10 uM relative to control; format: functional; conditions: read-out: Activity; method in brief: as §2
# HCT-116 = assay: Cytotoxicity against human HCT116 cells assessed as cell growth at 10 uM relative to control; format: functional; conditions: read-out: Activity; method in brief: as §2
# HCT-15 = assay: Cytotoxicity against human HCT15 cells assessed as cell growth at 10 uM relative to control; format: functional; conditions: read-out: Activity; method in brief: as §2
# HT-29 = assay: Cytotoxicity against human HT-29 cells assessed as cell growth at 10 uM relative to control; format: functional; conditions: read-out: Activity; method in brief: as §2
# MCF7 = assay: Cytotoxicity against human MCF7 cells assessed as cell growth at 10 uM relative to control; format: functional; conditions: read-out: Activity; method in brief: as §2
# T47D = assay: Cytotoxicity against human T47D cells assessed as cell growth at 10 uM relative to control; format: functional; conditions: read-out: Activity
# Method in brief: (§3)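 Run in the NCI 60-cell human tumour panel. Cells were exposed to 10 µM compound, and growth was given as a percentage of untreated control cells set to 100%.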
# OVCAR-3 = assay: Cytotoxicity against human OVCAR3 cells assessed as cell growth at 10 uM relative to control; format: functional; conditions: read-out: Activity; method in brief: as §2
# OVCAR-4 = assay: Cytotoxicity against human OVCAR4 cells assessed as cell growth at 10 uM relative to control; format: functional; conditions: read-out: Activity; method in brief: as §2
# OVCAR-5 = assay: Cytotoxicity against human OVCAR5 cells assessed as cell growth at 10 uM relative to control; format: functional; conditions: read-out: Activity; method in brief: as §2
# SK-OV-3 = assay: Cytotoxicity against human SKOV3 cells assessed as cell growth at 10 uM relative to control; format: functional; conditions: read-out: Activity; method in brief: as §2
# [3] = Cytotoxicity against human 786-O cells assessed as cell growth at 10 uM relative to control; format: functional; conditions: 786-0, read-out: Activity; method in brief: as §2
# A498 = assay: Cytotoxicity against human A498 cells assessed as cell growth at 10 uM relative to control; format: functional; conditions: read-out: Activity; method in brief: as §2
# TK-10 = assay: Cytotoxicity against human TK10 cells assessed as cell growth at 10 uM relative to control; format: functional; conditions: read-out: Activity; method in brief: as §3
# UO-31 = assay: Cytotoxicity against human UO31 cells assessed as cell growth at 10 uM relative to control; format: functional; conditions: read-out: Activity; method in brief: as §3
# LOX IMVI = assay: Cytotoxicity against human LOXIMVI cells assessed as cell growth at 10 uM relative to control; format: functional; conditions: read-out: Activity; method in brief: as §2
# M14 = assay: Cytotoxicity against human M14 cells assessed as cell growth at 10 uM relative to control; format: functional; conditions: read-out: Activity; method in brief: as §2
# Malme-3M = assay: Cytotoxicity against human MALME-3M cells assessed as cell growth at 10 uM relative to control; format: functional; conditions: read-out: Activity; method in brief: as §2
# SK-MEL-28 = assay: Cytotoxicity against human SK-MEL-28 cells assessed as cell growth at 10 uM relative to control; format: functional; conditions: read-out: Activity; method in brief: as §2
# UACC-257 = assay: Cytotoxicity against human UACC257 cells assessed as cell growth at 10 uM relative to control; format: functional; conditions: read-out: Activity; method in brief: as §3
# PC-3 = assay: Cytotoxicity against human PC3 cells assessed as cell growth at 10 uM relative to control; format: functional; conditions: read-out: Activity; method in brief: as §2
# SF-268 = assay: Cytotoxicity against human SF268 cells assessed as cell growth at 10 uM relative to control; format: functional; conditions: read-out: Activity; method in brief: as §2
# SF-295 = assay: Cytotoxicity against human SF295 cells assessed as cell growth at 10 uM relative to control; format: functional; conditions: read-out: Activity; method in brief: as §2
# SF-539 = assay: Cytotoxicity against human SF539 cells assessed as cell growth at 10 uM relative to control; format: functional; conditions: read-out: Activity; method in brief: as §2
# SNB-19 = assay: Cytotoxicity against human SNB19 cells assessed as cell growth at 10 uM relative to control; format: functional; conditions: read-out: Activity; method in brief: as §3
# SNB-75 = assay: Cytotoxicity against human SNB75 cells assessed as cell growth at 10 uM relative to control; format: functional; conditions: read-out: Activity; method in brief: as §3
# [4] = Inhibition of human TERT expression in H1299 cells at 1 uM after 24 hrs by secreted alkaline phosphatase reporter gene assay relative to control; values are per cent of control; conditions: NCI-H1299
# [5] = Inhibition of human TERT expression in H1299 cells at 10 uM after 24 hrs by secreted alkaline phosphatase reporter gene assay relative to control; values are per cent of control; conditions: NCI-H1299
# [6] = Inhibition of human TERT expression in H1299 cells at 100 uM after 24 hrs by secreted alkaline phosphatase reporter gene assay relative to control; values are per cent of control; conditions: NCI-H1299
compound,measurement,setting,value
CCN(CC)CC(=O)Nc1cccc2c1C(=O)c1c(NC(=O)CN(CC)CC)cccc1C2=O,growth at 1 µM,[1],86%
same,growth at 10 µM,[2],78%
same,growth at 10 µM,CCRF-CEM,84.6%
same,growth at 10 µM,HL-60(TB),94.7%
same,growth at 10 µM,MOLT-4,91.2%
same,growth at 10 µM,RPMI-8226,68.5%
same,growth at 10 µM,A549,91.7%
same,growth at 10 µM,EKVX,104%
same,growth at 10 µM,HOP-62,88.3%
same,growth at 10 µM,HOP-92,93.5%
same,growth at 10 µM,NCI-H226,85.5%
same,growth at 10 µM,NCI-H23,97.1%
same,growth at 10 µM,NCI-H322M,93.8%
same,growth at 10 µM,NCI-H522,88%
same,growth at 10 µM,COLO 205,114%
same,growth at 10 µM,HCC 2998,103%
same,growth at 10 µM,HCT-116,84.2%
same,growth at 10 µM,HCT-15,93.4%
same,growth at 10 µM,HT-29,101%
same,growth at 10 µM,MCF7,88.7%
same,growth at 10 µM,T47D,84.8%
same,growth at 10 µM,OVCAR-3,161%
same,growth at 10 µM,OVCAR-4,91.3%
same,growth at 10 µM,OVCAR-5,101%
same,growth at 10 µM,SK-OV-3,103%
same,growth at 10 µM,[3],86.4%
same,growth at 10 µM,A498,93.3%
same,growth at 10 µM,TK-10,105%
same,growth at 10 µM,UO-31,87.3%
same,growth at 10 µM,LOX IMVI,89.3%
same,growth at 10 µM,M14,98.6%
same,growth at 10 µM,Malme-3M,112%
same,growth at 10 µM,SK-MEL-28,117%
same,growth at 10 µM,UACC-257,105%
same,growth at 10 µM,PC-3,89.1%
same,growth at 10 µM,SF-268,138%
same,growth at 10 µM,SF-295,88.9%
same,growth at 10 µM,SF-539,91.7%
same,growth at 10 µM,SNB-19,94.1%
same,growth at 10 µM,SNB-75,81.7%
same,"level, % of control",[4],86%
same,"level, % of control",[5],84%
same,"level, % of control",[6],42%
COC(=O)CNCC(=O)Nc1cccc2c1C(=O)c1c(NC(=O)CNCC(=O)OC)cccc1C2=O,growth at 1 µM,[1],84%
same,growth at 10 µM,[2],86%
same,growth at 10 µM,CCRF-CEM,64.4%
same,growth at 10 µM,HL-60(TB),107%
same,growth at 10 µM,MOLT-4,83.8%
same,growth at 10 µM,RPMI-8226,37.4%
same,growth at 10 µM,A549,94.3%
same,growth at 10 µM,EKVX,104%
same,growth at 10 µM,HOP-62,108%
same,growth at 10 µM,HOP-92,75.8%
same,growth at 10 µM,NCI-H226,84.6%
same,growth at 10 µM,NCI-H23,95.2%
same,growth at 10 µM,NCI-H322M,94.5%
same,growth at 10 µM,NCI-H522,96.8%
same,growth at 10 µM,COLO 205,102%
same,growth at 10 µM,HCC 2998,106%
same,growth at 10 µM,HCT-116,96.4%
same,growth at 10 µM,HCT-15,94.3%
same,growth at 10 µM,HT-29,96.3%
same,growth at 10 µM,MCF7,89.5%
same,growth at 10 µM,T47D,83.8%
same,growth at 10 µM,OVCAR-3,89.9%
same,growth at 10 µM,OVCAR-4,87.7%
same,growth at 10 µM,OVCAR-5,106%
same,growth at 10 µM,SK-OV-3,104%
same,growth at 10 µM,[3],103%
same,growth at 10 µM,A498,85.2%
same,growth at 10 µM,TK-10,84.9%
same,growth at 10 µM,UO-31,88.9%
same,growth at 10 µM,LOX IMVI,88.2%
same,growth at 10 µM,M14,113%
same,growth at 10 µM,Malme-3M,102%
same,growth at 10 µM,SK-MEL-28,127%
same,growth at 10 µM,UACC-257,92.4%
same,growth at 10 µM,PC-3,76.6%
same,growth at 10 µM,SF-268,100%
same,growth at 10 µM,SF-295,97.2%
same,growth at 10 µM,SF-539,91.9%
same,growth at 10 µM,SNB-19,95.3%
same,growth at 10 µM,SNB-75,89.9%
same,"level, % of control",[4],111%
same,"level, % of control",[5],93%
same,"level, % of control",[6],12%
